What was measured:
D(2) dopamine receptor = D(2) dopamine receptor (Homo sapiens, UniProt P14416); assay: Displacement of [3H]-N-methylspiperone from human dopamine D2 receptor expressed in HEK293 cell membranes after 1 hr by liquid scintillation counting analysis
D(3) dopamine receptor = D(3) dopamine receptor (Homo sapiens, UniProt P35462); assay: Displacement of [3H]-N-methylspiperone from human dopamine D3 receptor expressed in HEK293 cell membranes after 1 hr by liquid scintillation counting analysis
Chain of D(3) dopamine receptor (P35462 whole entry): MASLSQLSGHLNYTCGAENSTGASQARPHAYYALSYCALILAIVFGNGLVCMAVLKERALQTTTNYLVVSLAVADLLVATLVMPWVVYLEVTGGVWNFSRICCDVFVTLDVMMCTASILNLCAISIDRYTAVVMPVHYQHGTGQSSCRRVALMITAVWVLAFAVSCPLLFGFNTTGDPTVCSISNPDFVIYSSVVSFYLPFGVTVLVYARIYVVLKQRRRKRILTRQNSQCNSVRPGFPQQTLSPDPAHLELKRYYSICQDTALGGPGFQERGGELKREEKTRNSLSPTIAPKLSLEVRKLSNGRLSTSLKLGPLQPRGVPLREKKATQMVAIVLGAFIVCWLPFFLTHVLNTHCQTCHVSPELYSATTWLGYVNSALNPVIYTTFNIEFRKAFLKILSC

D(4) dopamine receptor = biological target: T1, D(4) dopamine receptor (Homo sapiens, UniProt P21917); assay: Displacement of [3H]-N-methylspiperone from human dopamine D4 receptor expressed in HEK293 cell membranes after 1 hr by liquid scintillation counting analysis
T1 sequence (P21917 whole entry): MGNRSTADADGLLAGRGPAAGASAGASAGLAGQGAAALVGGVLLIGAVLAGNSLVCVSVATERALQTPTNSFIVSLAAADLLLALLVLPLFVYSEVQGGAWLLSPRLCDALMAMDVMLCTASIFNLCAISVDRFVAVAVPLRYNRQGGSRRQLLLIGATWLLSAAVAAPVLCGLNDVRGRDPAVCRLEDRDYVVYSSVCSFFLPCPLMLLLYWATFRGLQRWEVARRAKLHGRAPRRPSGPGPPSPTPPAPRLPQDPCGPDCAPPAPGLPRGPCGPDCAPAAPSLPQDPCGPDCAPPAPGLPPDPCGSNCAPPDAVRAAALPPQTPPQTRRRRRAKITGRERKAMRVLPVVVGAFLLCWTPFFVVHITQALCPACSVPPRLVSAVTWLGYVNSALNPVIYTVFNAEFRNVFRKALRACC

Homo sapiens = species on record: Homo sapiens; assay: Selectivity ratio of Ki for human dopamine D2 receptor to Ki for human dopamine D3 receptor
How it was run: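 Ki values from [3H]N-methylspiperone (0.4 nM) competition in membranes from HEK293 cells stably expressing human D2R or D3R, 10 μg protein per tube. Incubated 1 h at room temperature in triplicate, with 10 μM butaclamol defining nonspecific binding. […] Ratio is D2R Ki divided by D3R Ki.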

[1] = Metabolic stability in mouse liver microsomes assessed as compound remaining at 1 uM after 60 mins by LC/MS/MS analysis in presence of NADPH regenerating system; format: ADME; conditions: read-out: Stability
[2] = Metabolic stability in mouse liver microsomes assessed as compound remaining at 1 uM after 30 mins by LC/MS/MS analysis in presence of NADPH regenerating system; format: ADME; conditions: read-out: Stability
How it was run: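 Mouse liver microsomes at 0.2 mg/mL with compound at 1 μM final, in 100 mM potassium phosphate pH 7.4. Reaction started by adding microsomes, triplicate. Sampled at 0, 30 and 60 min and quenched with ice-cold acetonitrile plus internal standard. Percent parent remaining measured by LC/MS/MS. Controls lacking NADPH were run; testosterone served as positive control.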

Chain of D(2) dopamine receptor (P14416 whole entry): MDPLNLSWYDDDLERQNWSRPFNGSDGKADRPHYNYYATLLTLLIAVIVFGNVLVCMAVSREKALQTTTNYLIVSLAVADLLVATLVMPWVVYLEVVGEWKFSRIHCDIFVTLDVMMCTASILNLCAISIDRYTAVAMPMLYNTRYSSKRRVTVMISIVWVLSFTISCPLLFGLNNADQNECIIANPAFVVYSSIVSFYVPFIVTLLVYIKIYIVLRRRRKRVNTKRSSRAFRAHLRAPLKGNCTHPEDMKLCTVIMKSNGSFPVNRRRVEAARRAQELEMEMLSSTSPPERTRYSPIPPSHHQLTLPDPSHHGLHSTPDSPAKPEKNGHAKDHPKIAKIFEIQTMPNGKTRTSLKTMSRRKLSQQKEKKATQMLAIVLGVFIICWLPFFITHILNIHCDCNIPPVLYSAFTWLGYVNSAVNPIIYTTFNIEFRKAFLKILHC

SMILES	Ki (D(2) dopamine receptor)	Ki (D(3) dopamine receptor)	Ki (D(4) dopamine receptor)	Ratio Ki (Homo sapiens)	remaining at 1 h, 1 µM [1]	remaining at 0.5 h, 1 µM [2]
OC(CCn1cc(-c2ccc(-c3ccccc3)cc2)nn1)CN1CCN(c2cccc(Cl)c2Cl)CC1 (racemic)	15100 nM	55.8 nM	> 7000 nM	270	–	–
COc1ccccc1N1CCN(CC(O)CCn2cc(-c3ccc4ccccc4c3)nn2)CC1 (racemic)	189 nM	40.7 nM	> 2000 nM	4.6	–	–
COc1ccccc1N1CCN(CC(O)CCn2cc(-c3ccc4c(c3)Cc3ccccc3-4)nn2)CC1 (racemic)	607 nM	18.5 nM	> 1000 nM	33	–	–
Clc1cccc(N2CCN(CCCCn3cc(-c4ccc5ccccc5c4)nn3)CC2)c1Cl	103 nM	7.7 nM	> 1000 nM	13	–	–
COc1ccccc1N1CCN(CC(O)CCn2cc(-c3ccc4[nH]ccc4c3)nn2)CC1 (racemic)	789 nM	33.6 nM	–	23	27%	44%
COc1ccccc1N1CCN(CCCCc2cn(-c3ccc4c(c3)Cc3ccccc3-4)nn2)CC1	57.2 nM	1.59 nM	329 nM	36	–	–
COc1ccccc1-c1cn(CCC(O)CN2CCN(c3ccccc3OC)CC2)nn1 (racemic)	1020 nM	493 nM	> 3000 nM	2.1	–	–
COc1ccccc1N1CCN(CCCCn2cc(-c3ccc4[nH]ccc4c3)nn2)CC1	43.7 nM	5.48 nM	222 nM	8	–	–
COc1ccccc1N1CCN(CCCCc2cn(-c3ccccc3)nn2)CC1	53.6 nM	5.42 nM	486 nM	10	–	–
O=C(NCCC(O)CN1CCN(c2cccc(Cl)c2Cl)CC1)c1cnc2ccccc2c1 (stereo unspecified)	321 nM	2.91 nM	–	110	4%	–
COc1ccccc1N1CCN(CC(O)CCn2cc(-c3ccc(-c4ccccc4)cc3)nn2)CC1 (racemic)	819 nM	30.5 nM	> 2000 nM	27	–	–
Clc1cccc(N2CCN(CCCCn3cc(-c4ccc(-c5ccccc5)cc4)nn3)CC2)c1Cl	2590 nM	8.32 nM	> 10000 nM	311	–	–
COc1ccccc1N1CCN(CCCCn2cc(-c3ccc4ccccc4c3)nn2)CC1	23.3 nM	11.1 nM	232 nM	2.1	–	–
COc1ccccc1N1CCN(CCCCn2cc(-c3ccc(-c4ccccc4)cc3)nn2)CC1	69 nM	5.88 nM	425 nM	12	–	–

Continued by falling Ki (D(2) dopamine receptor), values first:

Ki (D(2) dopamine receptor)	Ki (D(3) dopamine receptor)	Ki (D(4) dopamine receptor)	Ratio Ki (Homo sapiens)	remaining at 1 h, 1 µM [1]	remaining at 0.5 h, 1 µM [2]	SMILES
18800 nM	25.2 nM	> 20000 nM	745	–	–	OC(CCn1cc(-c2ccc3ccccc3c2)nn1)CN1CCN(c2cccc(Cl)c2Cl)CC1 (racemic)
1210 nM	173 nM	> 3000 nM	7	–	–	COc1ccccc1N1CCN(CC(O)CCn2cc(-c3ccccc3)nn2)CC1 (racemic)
963 nM	5.85 nM	–	165	35%	45%	OC(CCn1cc(-c2ccc3[nH]ccc3c2)nn1)CN1CCN(c2cccc(Cl)c2Cl)CC1 (racemic)
885 nM	14 nM	> 20000 nM	63	–	–	Clc1cccc(N2CCN(CCCCn3cc(-c4ccc5c(c4)Cc4ccccc4-5)nn3)CC2)c1Cl
424 nM	68.2 nM	> 3000 nM	6.2	–	–	COc1ccccc1N1CCN(CC(O)CCn2cc(-c3ccc4ncccc4c3)nn2)CC1 (racemic)
424 nM	5.05 nM	4450 nM	84	–	–	Clc1cccc(N2CCN(CCCCc3cn(-c4ccc5c(c4)Cc4ccccc4-5)nn3)CC2)c1Cl
244 nM	18 nM	–	14	26%	–	OC(CCn1cc(-c2cnc3ccccc3c2)nn1)CN1CCN(c2cccc(Cl)c2Cl)CC1 (racemic)
137 nM	22.9 nM	480 nM	6	–	–	COc1ccccc1N1CCN(CCCCn2cc(-c3ccccc3)nn2)CC1
83.4 nM	13.1 nM	> 1000 nM	6.4	–	–	COc1ccccc1N1CCN(CCCCc2cn(-c3cccc4ncccc34)nn2)CC1
80.8 nM	3.8 nM	> 2000 nM	21	–	–	Clc1cccc(N2CCN(CCCCc3cn(-c4ccc5ccccc5c4)nn3)CC2)c1Cl
56.1 nM	1.47 nM	> 2000 nM	38	–	–	Clc1cccc(N2CCN(CCCCn3cc(-c4ccc5[nH]ccc5c4)nn3)CC2)c1Cl
53.9 nM	1.35 nM	> 1000 nM	40	–	–	Clc1cccc(N2CCN(CCCCn3cc(-c4ccc5ncccc5c4)nn3)CC2)c1Cl
51.8 nM	3.1 nM	353 nM	17	–	–	COc1ccccc1N1CCN(CCCCc2cn(-c3ccc4[nH]ccc4c3)nn2)CC1
50.1 nM	5.55 nM	588 nM	9	–	–	COc1ccccc1N1CCN(CCCCn2cc(-c3ccc4c(c3)Cc3ccccc3-4)nn2)CC1
46.6 nM	1 nM	510 nM	47	–	–	Clc1cccc(N2CCN(CCCCc3cn(-c4ccc5[nH]ccc5c4)nn3)CC2)c1Cl
42.5 nM	6.73 nM	269 nM	6.3	–	–	COc1ccccc1N1CCN(CCCCn2cc(-c3ccc4ncccc4c3)nn2)CC1
31.5 nM	2.93 nM	299 nM	11	–	–	COc1ccccc1N1CCN(CCCCc2cn(-c3ccc4ccccc4c3)nn2)CC1

— ChEMBL document CHEMBL3588746, “Using click chemistry toward novel 1,2,3-triazole-linked dopamine D3 receptor ligands” (Bioorg Med Chem, 2015)
